Laboratory results taken from ChEMBL document CHEMBL4706606, “Re-evaluating pretomanid analogues for Chagas disease: Hit-to-lead studies reveal both in vitro and in vivo trypanocidal efficacy” (Eur J Med Chem, 2020).
Values after ≈ are worked out from the molar mass of the structure shown. Active and inactive are the calls of the source. The rule behind the calls is not given here.

Legend:
Trypanosoma cruzi [1] = test: Antitrypanosomal activity against Trypanosoma cruzi Tulahuen strain C2C4 amastigotes infected in […] cells assessed as reduction in parasite growth incubated for 48 hrs by chlorophenol red-fl-D-galactopyranoside based colorimetric analysis; type: functional, organism-based; settings: for IC50: Tulahuen strain C2C4, NIH3T3, 48 h; for IC90: Tulahuen strain C2C4, NIH3T3, time 48 hrs
[2] = Cytotoxicity against rat 3T3 cells assessed as reduction in cell viability incubated for 72 hrs by alamar blue assay; type: ADME, cell-based; settings: NIH3T3, 72 h
Trypanosoma cruzi [3] = test: Antitrypanosomal activity against Trypanosoma cruzi Tulahuen strain C2C4 amastigotes infected in […] cells assessed as reduction in parasite growth incubated for 48 hrs by chlorophenol red-fl-D-galactopyranoside based colorimetric analysis relative to control; type: functional
[4] = Inhibition of Trypanosoma cruzi Tulahuen C4 strain CYP51 expressed in Escherichia coli by fluorescence based assay
Trypanosoma cruzi [5] = test: Antitrypanosomal activity against Trypanosoma cruzi Tulahuen strain C2C4 amastigotes infected in rat L6 cells assessed as inhibition of parasite growth incubated for 96 hrs by chlorophenol red-fl-D-galactopyranoside based colorimetric analysis; type: functional, organism-based; settings: for IC50: Tulahuen strain C2C4, L6, 96 h; for IC90: Tulahuen strain C2C4, L6, time 96 hrs
In short: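 Tulahuen strain TcVI T. cruzi expressing β-galactosidase, grown in L6 rat skeletal myoblast host cells. IC50/IC90 growth inhibition. Each value is the mean of ≥2 independent determinations using fresh sample stock.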

L6 = test: Cytotoxicity against rat L6 cells assessed as reduction in cell viability incubated for 72 hrs by alamar blue assay; type: ADME, cell-based; settings: L6, 72 h
[6] = Selectivity index, ratio of IC50 for cytotoxicity against rat L6 cells to IC50 for antitrypanosomal activity against Trypanosoma cruzi Tulahuen strain C2C4 amastigotes infected in rat L6 cells
[7] = Kinetic solubility of compound in water sonicated for 15 mins by HPLC analysis
[8] = Metabolic stability in CD-1 mouse liver microsomes assessed as parent compound remaining incubated for 1 hr; type: ADME, Microsome
In short: (§1)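 Pooled human or CD-1 mouse liver microsomes at 0.4 mg/mL microsomal protein. Percent parent remaining after 1 h incubation.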

[9] = Metabolic stability in human liver microsomes assessed as parent compound remaining incubated for 1 hr; type: ADME, Microsome; settings: read-out: Stabilty; in short: as §1
[10] = Selectivity index, ratio of IC50 for cytotoxicity against rat 3T3 cells to IC50 for antitrypanosomal activity against Trypanosoma cruzi Tulahuen strain C2C4 amastigotes infected in rat 3T3 cells
Trypanosoma cruzi [11] = test: Antitrypanosomal activity against bloodstream trypomastigotes form of Trypanosoma cruzi CL Brener infected in BALB/c mouse assessed as reduction in parasitemia at 100 mg/kg, po qd administered for 5 days starting from day 114 post infection followed by cyclophosphamide induced immunosuppression on days 135, 139 and 143 post infection and measured for 149 days by bioluminescence analysis; type: functional, organism-based; settings: time 5.0 day
In short: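 Female BALB/c mice, 8 weeks old, ~18 g, 5 per group. Infected i.p. with 10^3 bloodstream trypomastigotes of bioluminescent CL Brener (pTRIX2-RE9h). From day 114 p.i., oral dosing once daily for 5 days: reference drugs at 100 mg/kg in HPMC-SV with 5% DMSO, PEG400 vehicle at 50 mg/kg. Cyclophosphamide 200 mg/kg i.p. on days 135, 139 and 143. Final imaging day 149. Ex vivo organ bioluminescence days 149-151.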

[12] = Half life in human liver microsomes incubated for 60 mins
Trypanosoma cruzi [13] = test: Antitrypanosomal activity against Trypanosoma cruzi amastigotes assessed as inhibition of parasite growth at 10 ug/ml relative to control

Row | SMILES | IC50 (Trypanosoma cruzi [1]) [nM] | IC90 (Trypanosoma cruzi [1]) [µM] | IC50 (Trypanosoma cruzi [5]) [nM] | IC90 (Trypanosoma cruzi [5]) [nM] | IC50 [2] [µM] | %max (Trypanosoma cruzi [3]) [%] | IC50 [4] [µM] | IC50 (L6) [µM] | selectivity ratio [6] | selectivity ratio ([10]; 3T3 cells) | other results
1 | CC1(COc2ccc(OC(F)(F)F)cc2)Cn2cc([N+](=O)[O-])nc2O1 (racemic) | 950 | 2.3 | – | – | > 73 | 68 | > 10 | – | – | – | –
2 | O=[N+]([O-])c1cn2c(n1)OC(COc1cnc(-c3ccc(OC(F)(F)F)cc3)nc1)CC2 (stereo not drawn) | – | – | 330 | 960 | – | – | – | 70 | 212 | – | –
3 | CC1(COc2ccc(OC(F)(F)F)cc2)CCn2cc([N+](=O)[O-])nc2S1(=O)=O (stereo not drawn) | 1300 | 3 | 700 | 1600 | > 37 | 101 | > 10 | > 100 | > 143 | > 28 | solubility kinetic at 0.25 h [7]: 1.1 µg/mL (≈ 2.61 µM); remaining at 1 h [8]: 76%; remaining at 1 h [9]: 88%
4 | O=[N+]([O-])c1cn2c(n1)OC(COc1ccc(-c3ccc(OC(F)(F)F)cc3)nn1)CC2 (stereo not drawn) | – | – | 380 | 960 | – | – | – | 42 | 111 | – | –
5 | O=[N+]([O-])c1cn2c(n1)OC(COc1ccc(-c3ccc(OC(F)(F)F)cc3)cn1)CC2 (stereo not drawn) | – | – | 40 | 180 | – | – | – | > 100 | > 2500 | – | –
6 | O=[N+]([O-])c1cn2c(n1)OC(COc1cnc(-c3ccc(OC(F)(F)F)cc3)cn1)CC2 (stereo not drawn) | – | – | 210 | 6700 | – | – | – | > 100 | > 476 | – | –
7 | CC1(COc2ccc(OC(F)(F)F)c(Cl)c2)CCn2cc([N+](=O)[O-])nc2O1 (stereo not drawn) | – | – | 310 | 6500 | – | – | – | 53 | – | – | solubility kinetic at 0.25 h [7]: 0.5 µg/mL (≈ 1.23 µM)
8 | CC1(COc2ccc(OC(F)(F)F)cc2)CCn2cc([N+](=O)[O-])nc2S1 (stereo not drawn) | – | – | 1100 | 2600 | – | – | – | > 100 | > 91 | – | –
9 | CSc1cnc2n1CC(C)(COc1ccc(OC(F)(F)F)cc1)O2 (stereo not drawn) | 2000 | 16 | – | – | > 73 | 93 | > 10 | – | – | > 37 | –
10 | CC1(COc2ccc(OC(F)(F)F)cc2)Cn2ccnc2O1 (stereo not drawn) | 4700 | 10 | – | – | > 73 | 80 | 0.16 | – | – | > 16 | –
11 | CC1CS(=O)(=O)CCN1/N=C/c1ccc([N+](=O)[O-])o1 (stereo not drawn) [NIFURTIMOX] | 2100 | 4.6 | – | – | > 127 | 99 | > 10 | – | – | – | Activity (Trypanosoma cruzi [11]): Active; selectivity ratio [10]: > 60
12 | CC1(COc2ccc(OC(F)(F)F)cc2)CCn2cc([N+](=O)[O-])nc2[S+]1[O-] (stereo not drawn) | – | – | 1600 | 3700 | – | – | – | 73 | 46 | – | –

Continued, in another order:

Row | IC50 (Trypanosoma cruzi [1]) [nM] | IC90 (Trypanosoma cruzi [1]) [µM] | IC50 (Trypanosoma cruzi [5]) [nM] | IC90 (Trypanosoma cruzi [5]) [nM] | SMILES | IC50 [2] [µM] | %max (Trypanosoma cruzi [3]) [%] | IC50 [4] [µM] | IC50 (L6) [µM] | selectivity ratio [6] | selectivity ratio ([10]; 3T3 cells) | other results
13 | 74 | 0.33 | 18 | 44 | O=[N+]([O-])c1cn2c(n1)OC(COc1ccc(-c3ccc(F)nc3)cc1)CC2 (stereo not drawn) | > 37 | 98 | > 10 | > 100 | > 5560 | > 500 | –
14 | 12000 | 37 | – | – | O=C(Cn1ccnc1[N+](=O)[O-])NCc1ccccc1 [BENZNIDAZOLE] | > 127 | 101 | > 10 | – | – | > 11 | Activity (Trypanosoma cruzi [11]): Active
15 | – | – | 900 | – | O=[N+]([O-])c1cn2c(n1)SCC(OCc1ccc(OCc3ccccc3)cc1)C2 (stereo not drawn) | – | – | – | – | – | – | –
16 | – | – | 35 | 89 | O=[N+]([O-])c1cn2c(n1)[S+]([O-])CC(OCc1ccc(COc3ccccc3)cc1)C2 (stereo not drawn) | – | – | – | > 100 | > 2860 | – | solubility kinetic at 0.25 h [7]: 0.44 µg/mL (≈ 1.06 µM); half-life at 1 h [12]: 156 min; inhibition at 10 µg/mL (Trypanosoma cruzi [13]): 89%
17 | 720 | 2.1 | – | – | CC1(COc2ccc(OC(F)(F)F)cc2)Cn2nc([N+](=O)[O-])nc2O1 (stereo not drawn) | > 73 | 96 | > 10 | – | – | > 101 | –
18 | – | – | 2700 | – | O=[N+]([O-])c1cn2c(n1)OC[C@H](OCc1ccc(-c3ccccc3)cc1)C2 | – | – | – | – | – | – | –
19 | – | – | 47 | 130 | O=[N+]([O-])c1nc2n(n1)C[C@H](OCc1ccc(OCc3ccccc3)cc1)CO2 | – | – | – | > 100 | > 2130 | – | solubility kinetic at 0.25 h [7]: 0.18 µg/mL (≈ 0.471 µM); inhibition at 10 µg/mL (Trypanosoma cruzi [13]): 12%
